This note sets out measurements from ChEMBL document CHEMBL1131482 (J Med Chem, 1998).

The structures appear in SMILES notation. Calls of active or inactive are those of the source.

Experiment [1] is filed under the species Mus musculus. The experiment in a line: Analgesic efficacy is expressed as percentage of that morphine, done on mouse. The format is functional.
Experiment [2] concerns Mus musculus. The experiment in a line: Licking latency was measured before treatment (at dose=25 mg/kg) by using mouse hot plate test. The format is functional. Put shortly: (§1)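 Male Swiss-Webster mice (22-28 g), 23 ± 1 °C, 12-h light/dark cycle, food and water ad libitum. Hot plate at 52.5 ± 0.1 °C with licking latency as read-out and 45 s cutoff. Mice with pre-drug latency below 12 or over 18 s were rejected. Compounds given sc, 5-12 mice per test. Significance was assessed by Dunnett's two-tailed test, P < 0.05.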

Experiment [3] deals with Mus musculus. In words: Licking latency was measured after 15 min treatment (at dose=5 mg/kg) by using mouse hot plate test. The format is functional. Put shortly:
as §1
A general note: In hot-plate and tail-flick tests a longer latency is read as antinociception.

The subject of experiment [4] is Mus musculus. In words: Licking latency was measured before treatment (at dose=5 mg/kg) by using mouse hot plate test. The format is functional. The method, boiled down:
(§2)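 Male Swiss-Webster mice (22-28 g), 23 ± 1 °C, 12-h light/dark cycle. Hot plate at 52.5 ± 0.1 °C. Mice with pre-drug licking latency below 12 s or over 18 s were rejected. Cutoff 45 s. Compound given sc; latency read before dosing and at 15, 30 and 45 min. 5-12 mice per test.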

Experiment [5] relates to Mus musculus. The experiment in a line: Licking latency was measured after 30 min treatment (at dose=25 mg/kg) by using mouse hot plate test. It is filed as functional. The method, boiled down: as §1
Experiment [6] relates to Mus musculus. The experiment in a line: MAD: minimal dose able to induce a statistically significant increase of the pain threshold, done on mouse; sc. The format is functional. The method, boiled down:
(§3)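 Mouse hot plate test (52.5 ± 0.1 °C, 45 s cutoff) after sc dosing, in male Swiss-Webster mice. The value is the lowest dose giving a statistically significant rise in pain threshold. Dunnett's two-tailed test compared treated mice at maximum reaction time with pretest time, P < 0.05.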

The test system of experiment [7] is Mus musculus. The experiment in a line: Licking latency was measured after 45 min treatment (at dose=25 mg/kg) by using mouse hot plate test. It is filed as functional. Put shortly: as §1
Experiment [8] is filed under the species Mus musculus. In words: Analgesic efficacy is expressed as percentage of that epibatidine, done on mouse. It is filed as functional.
For experiment [9], the system named is Mus musculus. The experiment in a line: Licking latency was measured after 15 min treatment (at dose=25 mg/kg) by using mouse hot plate test. It is filed as functional. Put shortly: as §1
The subject of experiment [10] is Mus musculus. The experiment in a line: Licking latency was measured after 45 min treatment (at dose=5 mg/kg) by using mouse hot plate test. The format is functional. The method, boiled down:
as §1

Experiment [11] concerns Mus musculus. In words: Licking latency was measured after 30 min treatment (at dose=5 mg/kg) by using mouse hot plate test. It is filed as functional. The method, boiled down: as §1
The test system of experiment [12] is Mus musculus. The experiment in a line: MNTD:Maximal nontoxic dose of the compound, done on mouse; sc. The format is functional. The method, boiled down: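 Male Swiss-Webster mice dosed sc. The value is the highest dose causing no visible behavioural change (tremors, convulsions, hypomotility etc.), so that treated mice could not be told apart from untreated ones. Behaviour was scored by the Irwin method in groups of at least 10 animals.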

In experiment [13] the test system is Mus musculus. The experiment in a line: Licking latency was measured after 45 min treatment (at dose=10 mg/kg) by using mouse hot plate test. It is filed as functional. The method, boiled down: as §1
The subject of experiment [14] is Mus musculus. The experiment in a line: Licking latency was measured before treatment (at dose=10 mg/kg) by using mouse hot plate test. The format is functional. The method, boiled down:
as §1

Experiment [15] concerns Mus musculus. In words: Licking latency was measured before treatment (at dose=3 mg/kg) by using mouse hot plate test. It is filed as functional. The method, boiled down: as §2
The subject of experiment [16] is Mus musculus. In words: Licking latency was measured after 30 min treatment (at dose=3 mg/kg) by using mouse hot plate test. The format is functional. Put shortly:
as §1

The subject of experiment [17] is Mus musculus. In words: Licking latency was measured after 45 min treatment (at dose=3 mg/kg) by using mouse hot plate test. It is filed as functional. Put shortly:
as §1

In experiment [18] the test system is Mus musculus. In words: Licking latency was measured after 30 min treatment (at dose=10 mg/kg) by using mouse hot plate test. It is filed as functional. Put shortly:
as §1

Experiment [19] concerns Mus musculus. In words: Licking latency was measured after 15 min treatment (at dose=3 mg/kg) by using mouse hot plate test. The format is functional. The method, boiled down: as §1
In experiment [20] the test system is Mus musculus. In words: Licking latency was measured after 15 min treatment (at dose=10 mg/kg) by using mouse hot plate test. The format is functional. The method, boiled down: as §1
Experiment [21] deals with Mus musculus. The experiment in a line: Licking latency was measured after 30 min treatment (at dose=25 mg/kg) by using mouse hot plate test (*P<0.01). The format is functional. The method, boiled down:
as §1

Experiment [22] relates to Mus musculus. The experiment in a line: Licking latency was measured before treatment (at dose=15 mg/kg) by using mouse hot plate test. The format is functional. Put shortly:
as §1

The subject of experiment [23] is Mus musculus. The experiment in a line: Licking latency was measured after 30 min treatment (at dose=15 mg/kg) by using mouse hot plate test (*P<0.01). It is filed as functional. Put shortly:
as §1

Experiment [24] relates to Mus musculus. The experiment in a line: Licking latency was measured after 45 min treatment (at dose=25 mg/kg) by using mouse hot plate test (*P<0.01). It is filed as functional. Put shortly: as §1
For experiment [25], the system named is Mus musculus. The experiment in a line: Licking latency was measured after 15 min treatment (at dose=15 mg/kg) by using mouse hot plate test (*P<0.01). It is filed as functional. The method, boiled down: as §1
Experiment [26] has as its system Mus musculus. In words: Licking latency was measured after 15 min treatment (at dose=25 mg/kg) by using mouse hot plate test (*P<0.01). It is filed as functional. The method, boiled down:
as §1

In experiment [27] the test system is Mus musculus. The experiment in a line: Licking latency was measured after 45 min treatment (at dose=15 mg/kg) by using mouse hot plate test (*P<0.01). The format is functional. Put shortly:
as §1

Experiment [28] concerns Mus musculus. In words: Licking latency was measured after 45 min treatment (at dose=50 mg/kg) by using mouse hot plate test. It is filed as functional. Put shortly:
as §1

In experiment [29] the test system is Mus musculus. The experiment in a line: MAD: minimal dose able to induce a statistically significant increase of the pain threshold, done on mouse; sc; IA = inactive. The format is functional, organism-based. Put shortly:
as §3

Experiment [30] has as its system Mus musculus. The experiment in a line: Licking latency was measured after 15 min treatment (at dose=50 mg/kg) by using mouse hot plate test. It is filed as functional. Put shortly:
as §1

For experiment [31], the system named is Mus musculus. The experiment in a line: Licking latency was measured before treatment (at dose=50 mg/kg) by using mouse hot plate test. It is filed as functional. Put shortly: as §2
Experiment [32] deals with Mus musculus. In words: Licking latency was measured after 30 min treatment (at dose=50 mg/kg) by using mouse hot plate test. It is filed as functional. The method, boiled down:
as §1

Take `Clc1cccnc1N1CC2CCC(C1)N2`: in experiment [1], the “Analgesic efficacy compared to morphine” value worked out at 124%. Moreover, the Licking latency in experiment [2] was determined as 15.3 s; in experiment [3], 21.3 s; in experiment [4], 13.7 s; in experiment [5] it was 29.7 s; in experiment [7], 27.5 s; in [9] it was 39.2 s. The results for the Licking latency in experiment [10] and in experiment [11] were 18.3 s and 20.3 s, respectively. Besides, the MAD in [6] turned out to be 10 mg/kg. Moreover, in experiment [8], the “Analgesic efficacy compared to epibatidine” value is listed as 151%. This compound showed an MNTD in experiment [12] of 40 mg/kg.

Take `Clc1nccc(N2CC3CCC(C2)N3)n1`: the “Analgesic efficacy compared to morphine” value in experiment [1] is listed as 82%. Besides, the Licking latency in [13] is 24.3 s; in experiment [14] it was 15.3 s; in [15], 14.5 s; in [16] it was 17.4 s; in experiment [17], 16.2 s; in [18] it was 26 s. The Licking latency is 21.3 s in experiment [19] and 31.1 s in experiment [20]. The compound further returned an MAD in experiment [6] of 3 mg/kg. Further, the “Analgesic efficacy compared to epibatidine” value in experiment [8] is on record as 99%. Besides, in experiment [12], the MNTD turned out to be 15 mg/kg.

Take `Clc1cc(N2CC3CCC(C2)N3)ncn1`: the “Analgesic efficacy compared to morphine” value in experiment [1] was determined as 127%. In addition, the Licking latency stood at 14.9 s in [2]; 38.5 s in [21]; 19.6 s in experiment [13]; 13.6 s in experiment [14]; 19.7 s in experiment [18]; 39.1 s in experiment [7]. Besides, the values for the Licking latency in experiment [9] and in [20] were 39.5 s and 22.2 s, respectively. Besides, the MAD in [6] was 10 mg/kg. In addition, the “Analgesic efficacy compared to epibatidine” value in experiment [8] was determined as 156%. In addition, the MNTD in experiment [12] stood at 30 mg/kg.

With `CSc1nc(Cl)cc(N2CC3CCC(C2)N3)n1`, in [1], the “Analgesic efficacy compared to morphine” value was 149%. Besides, the Licking latency in experiment [2] turned out to be 15.1 s; in experiment [3], 20.3 s; in experiment [4] it was 14.7 s; in [5], 43.8 s; in experiment [7], 36.5 s; in experiment [9] it was 40.8 s. Besides, the Licking latency in experiment [10] is on record as 18.7 s; in [11], 20.5 s. In addition, the MAD in [6] stood at 5 mg/kg. In addition, the “Analgesic efficacy compared to epibatidine” value in [8] is reported as 182%. In [12], this compound had an MNTD of 30 mg/kg.

For `Clc1ccc(N2C3CCC2CNC3)nn1`, the “Analgesic efficacy compared to morphine” value in experiment [1] worked out at 107%. The Licking latency is given as 15 s in experiment [2]; 34.8 s in experiment [21]; 17.4 s in [13]; 12.2 s in experiment [14]; 15.3 s in [22]; 22.9 s in experiment [23]. For the same compound, the Licking latency in experiment [24] came out at 26.4 s; in experiment [25], 23.2 s; in experiment [18], 15.4 s; in experiment [26], 35.5 s; in experiment [27], 20.6 s; in experiment [20] it was 17 s. Moreover, the MAD in [6] was 15 mg/kg. Further, in experiment [8], the “Analgesic efficacy compared to epibatidine” value stood at 130%. In addition, the MNTD in [12] was 30 mg/kg.

In the case of `CCC(=O)N1CC2CCC(C1)N2c1ccc(Cl)nn1`, the Licking latency in experiment [28] stood at 14 s; in experiment [13], 16.1 s; in experiment [14], 15.8 s; in experiment [30], 17 s; in experiment [31] it was 14.6 s; in experiment [18] it was 16.7 s. Besides, the Licking latency in [20] is given as 16 s; in [32] it was 13 s. The MAD result in [29] is “inactive”. For the same compound, in experiment [12], the MNTD is greater than 50 mg/kg.
